The results in this text go back to ChEMBL document CHEMBL1124695, “Brain-specific chemical delivery systems for beta-lactam antibiotics. Synthesis and properties of some dihydropyridine and dihydroiosquinoline derivatives of benzylpenicillin” (J Med Chem, 1989).

Data set [1] is described as follows: Half life of compound when water is added (0.15u) in pH 7.4 phosphate buffer (0.05 M) at 37 degree C. It is filed as ADME. An outline of the steps:
(§1)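 Chemical stability: compound added from freshly prepared 8 mM DMSO stock into 0.05 M phosphate buffer (μ = 0.15), pH 7.4, at 37 °C. Samples drawn at intervals and injected directly onto reversed-phase HPLC with UV detection. Buffer pH checked before and after. Disappearance followed first-order kinetics, giving apparent rate constants. Half-life in minutes.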

Data set [2] in a line: Half life of compound (0.15u) in pH 7.4 phosphate buffer (0.05 M) at 37 degree C. It counts as ADME. An outline of the steps:
as §1

The nature of data set [3]: Stability in aqueous buffer at pH 7.4. It counts as physicochemical. An outline of the steps: as §1
Data set [4] in a line: Second order oxidation rate constant determined by using Ferricyanide. It is filed as ADME. An outline of the steps: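 Oxidation by ferricyanide under pseudo-first-order conditions, with Fe(CN)6^3- in large excess over the dihydro carrier and pH held constant. Pseudo-first-order rates were measured at several ferricyanide concentrations, and the second-order oxidation rate constant (Ko) was derived from them.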

Data set [5] deals with Homo sapiens. The data set can be described thus: Concentration of compound in human blood tissues after intravenous administration of 2 g dose. It counts as ADME, organism-based.
Data set [6] can be described thus: Dissociation constant of the compound. It is filed as physicochemical.
Data set [7] is described as follows: Partition coefficient (logP). It is filed as physicochemical. The settings on record: octanol/water.
Data set [8] concerns Homo sapiens. The data set can be described thus: Concentration of compound in human brain tissues after intravenous administration of 2 g dose. It counts as ADME, organism-based. The note with it: in vivo.

One may read the half-life as the time needed for the level to fall by half in the phase considered. A low value points to rapid decline. Take `C[n+]1cccc(C(=O)NCC(OC(=O)C2N3C(=O)[C@@H](NC(=O)Cc4ccccc4)[C@H]3SC2(C)C)c2ccccc2)c1.[I-]` (stereo partly specified): in data set [1], the half-life is 4.47 h.
In turn, `CN1C=C(C(=O)NCCOC(=O)C2N3C(=O)[C@@H](NC(=O)Cc4ccccc4)[C@H]3SC2(C)C)c2ccccc2C1` (stereo partly specified) came in with a half-life in data set [2] of 16.5 h.
In data set [1], `C[n+]1cc(C(=O)NCCOC(=O)C2N3C(=O)[C@@H](NC(=O)Cc4ccccc4)[C@H]3SC2(C)C)c2ccccc2c1.[I-]` (stereo partly specified) returned a half-life of 6.29 h.
The compound `CC1(C)S[C@@H]2[C@H](NC(=O)Cc3ccccc3)C(=O)N2C1C(=O)OCCO` (stereo partly specified) yielded a half-life in data set [2] of 7.27 h. This compound also showed a k in data set [3] of 0.0016 min⁻¹.
Turning to `CC(CNC(=O)c1ccc[n+](C)c1)OC(=O)C1N2C(=O)[C@@H](NC(=O)Cc3ccccc3)[C@H]2SC1(C)C.[I-]` (stereo partly specified), the half-life in data set [1] amounted to 6.06 h.
On the same count and under the same terms, the figure for `C[n+]1cccc(C(=O)OCCOC(=O)C2N3C(=O)[C@@H](NC(=O)Cc4ccccc4)[C@H]3SC2(C)C)c1.[I-]` (stereo partly specified) is 0.615 h; for `C[n+]1cccc(C(=O)NCCOC(=O)C2N3C(=O)[C@@H](NC(=O)Cc4ccccc4)[C@H]3SC2(C)C)c1.[I-]` (stereo partly specified) it is 3.26 h.
Turning to `CN1C=CCC(C(=O)OCOC(=O)C2N3C(=O)[C@@H](NC(=O)Cc4ccccc4)[C@H]3SC2(C)C)=C1` (stereo partly specified), the half-life in data set [2] came out at 1.55 h; in data set [1] it was 2.26 h. In addition, in data set [4], the Ko was found to be 0.53 M⁻¹ s⁻¹.
In data set [1], `C[n+]1cccc(C(=O)OCOC(=O)C2N3C(=O)[C@@H](NC(=O)Cc4ccccc4)[C@H]3SC2(C)C)c1.[I-]` (stereo partly specified) showed a half-life of 0.045 h.
For the compound `CN1C=CCC(C(=O)NCC(OC(=O)C2N3C(=O)[C@@H](NC(=O)Cc4ccccc4)[C@H]3SC2(C)C)c2ccccc2)=C1` (stereo partly specified), in data set [2], the half-life worked out at 0.587 h. Besides, the Ko in data set [4] stood at 15.85 M⁻¹ s⁻¹.
As to `CN1C=CCC(C(=O)NCCOC(=O)C2N3C(=O)[C@@H](NC(=O)Cc4ccccc4)[C@H]3SC2(C)C)=C1` (stereo partly specified), the half-life worked out at 0.213 h in data set [2] and 2.47 h in data set [1]. The Ko in data set [4] came out at 26.08 M⁻¹ s⁻¹.
The like results for `CN1C=CCC(C(=O)OCCOC(=O)C2N3C(=O)[C@@H](NC(=O)Cc4ccccc4)[C@H]3SC2(C)C)=C1` (stereo partly specified) were, in that order, 1.93 h, 7.38 h and 1.552 M⁻¹ s⁻¹.
Take `CC(CNC(=O)C1=CN(C)C=CC1)OC(=O)C1N2C(=O)[C@@H](NC(=O)Cc3ccccc3)[C@H]2SC1(C)C` (stereo partly specified): the half-life in data set [2] came out at 0.43 h. The compound further registered a Ko in data set [4] of 11.94 M⁻¹ s⁻¹.
As usually defined, the pKa is the negative logarithm of the acid dissociation constant. Low readings indicate a stronger acid or weaker base, high ones a weaker acid or stronger base. As a reminder, the logP is the decadic logarithm of the partition coefficient of the neutral form, usually between octanol and water. Low values mean lower lipophilicity, high ones higher lipophilicity. Turning to `CC1(C)S[C@@H]2[C@H](NC(=O)Cc3ccccc3)C(=O)N2[C@H]1C(=O)O` [PENICILLIN G], the Concentration with Homo sapiens [5] was 7500 ng/mL; in the data set with Homo sapiens [8] it was 320 ng/mL. In data set [6], this compound returned a pKa of 2.6. The logP in data set [7] stood at 1.76.
